Test results as given in PubChem BioAssay.
Inconclusive results are not listed.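 How the source made its calls, unless noted: active means viability increase at or above a cutoff of the median across tested compounds plus 3 SD (cut at about 8.5% in these data, passing the limit was not always enough); inconclusive means some gains above the cutoff, reason not given; inactive means the rest.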

Assays:
[1] = S. cerevisiae growth inhibition in permissive medium (OD615), pilot counter-assay for S. cerevisiae lifespan shortening project, permissive growth control (AID 705;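 active means growth inhibition above 25% in both replicates, a cutoff set 3 SD above the mean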); settings: OD615, 24 h, at 10 µM, stronger effect = higher value
How it was run: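 System: Engineered DeaD yeast | Buffer or medium: SC raffinose/galactose permissive medium | Doses: 10 µM single dose, 0.25% DMSO | Times: 24 h exposure, 30 °C | Measured by: OD615 turbidity read | Read-out: Yeast growth inhibition indicated by reduced 24 h OD615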

[2] = S. cerevisiae growth inhibition in restrictive medium, OD615, pilot screen, restrictive growth control, yeast lifespan reduction project (AID 706;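 active means growth inhibition above a set limit, 3 SD over mean compound inhibition, in both replicates, cut at about 43% in these data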;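 further: modified DeaD lifespan yeast strain shifted to restrictive glucose medium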); settings: OD615, 48 h, at 10 µM, stronger effect = higher value
How it was run: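 Assay system: engineered S. cerevisiae DeaD strain; Buffer or medium: CSMM-D glucose medium; Dosing: 10 µM compound, 0.25% DMSO; Times: cell pre-growth 4 h, compound exposure 48 h, 30 °C; Detection: absorbance (optical density) measured at 615 nm.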

[3] = doxorubicin toxicity protection in MRP-1 cells – H69AR cells, CellTiter-Glo, duplicate, MRP-1 activator project, pilot screen (AID 807); settings: H69AR viability with doxorubicin, CellTiter-Glo luminescence; at 10 µM; stronger effect = higher value;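 further: compound pretreatment 18-22 h then 72 h combined with doxorubicin; 0% = doxorubicin alone and 100% = vehicle without doxorubicin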
[4] = viability of HCT116 without oncogenic beta-catenin – human colon tumor cells, pilot screen (AID 823;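 active means cell viability at or below a set limit in both duplicate runs, the limit being the all-compound median minus 4 SD, cut at about 23% in these data, passing the limit was not always enough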;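 further: 0% = wells killed by 20 µM Hyamine and 100% = untreated DMSO cell wells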); settings: HCT116 beta-catenin knockout viability, CellTiter-Glo, 60 h; at 10 µM; stronger effect = lower value
[5] = viability of PTEN-null HCT116 cells – cell-based, HCT116 clonal line, CellTiter-Glo, pilot screen (AID 824;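 active means viability at or below 27.92% in each of two runs, the all-compound median minus 4 SD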;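 further: 0% = 20 µM Hyamine control and 100% = vehicle cell control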); settings: HCT116 PTEN-deleted viability, 60 h, at 10 µM, stronger effect = lower value
[6] = RAM pathway blockade in budding yeast – dse1pr::URA3 reporter, 5-FOA selection, pilot screen (AID 869;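 active means inhibition over a set limit, the all-compound mean plus 3 SD, in both replicate runs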;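 further: 0% = DMSO wells with no growth and 100% = 10 µM 1-NA-PP1 with full growth; RAM network block rescues cells from 5-FOA so hits raise OD615 growth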); settings: S. cerevisiae dse1pr::URA3 5-FOA growth, OD615, 2 d; at 10 µM; stronger effect = higher value; strain carries analog-sensitive mutant Cbk1 kinase
[7] = RAM signaling pathway blockade in yeast – S. cerevisiae, Pdr1DBD-CYC8 efflux-inhibited sensitized strain, primary screen (AID 1298;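 active means RAM network inhibition above 8.4% in each of two replicates, 3 SD over the compound average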;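 further: 0% = DMSO untreated cells without growth and 100% = 10 µM 1-NA-PP1 full growth; higher means more yeast growth rescued from 5-FOA killing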); settings: S. cerevisiae cbk1-as DSE1-URA3 strain, 5-FOA growth OD615, 2 d; at 50 µM; stronger effect = higher value

Cc1ccc2nc(N3CCOCC3)c3nncn3c2c1
inactive: growth inhibition [1] -6.37% | growth inhibition [2] 3.97% | viability increase [3] -2.43% | viability [4] 106% | viability [5] 96.1% | inhibition [6] 0.915% | RAM network inhibition [7] 1.57%

CCOC(=O)CSc1nccc(N(C)C)c1C#N
inactive: growth inhibition [1] -5.06% | growth inhibition [2] 7.88% | viability increase [3] 1.04% | viability [4] 99% | viability [5] 100% | inhibition [6] 0.83% | RAM network inhibition [7] 4.81%

COc1ccc(-n2c(Cc3cccn3C)nnc2SCC(=O)Nc2ccc(C(C)=O)cc2)cc1
inactive: growth inhibition [1] 3.63% | growth inhibition [2] 17.8% | viability increase [3] -3.67% | viability [4] 99.4% | viability [5] 90.8% | inhibition [6] 1.6% | RAM network inhibition [7] 3.56%

CCOC(=O)C1=C(C)N=c2s/c(=C\C(=O)OC)c(=O)n2C1c1ccc(OC)cc1 (stereo not given)
inactive: growth inhibition [1] -2.88% | growth inhibition [2] 11.6% | viability increase [3] -2.64% | viability [4] 100% | viability [5] 101% | inhibition [6] 1.73% | RAM network inhibition [7] 4.95%

Cc1noc(NS(=O)(=O)c2ccc(NC(=O)CCn3c(=O)oc4ccccc43)cc2)c1C
inactive: growth inhibition [1] 0.07% | growth inhibition [2] -7.86% | viability increase [3] -1.22% | viability [4] 97.7% | viability [5] 96.2% | inhibition [6] 1.24% | RAM network inhibition [7] 6.07%

COc1ccc(S(=O)(=O)N2CCC(C(=O)NCCC3=CCCCC3)CC2)cc1OC
inactive: growth inhibition [1] -5.45% | growth inhibition [2] -0.575% | viability increase [3] -0.8% | viability [4] 96.2% | viability [5] 96.9% | inhibition [6] 1.67% | RAM network inhibition [7] 4.24%

CCCCc1ccc(Nc2ncnc3nc[nH]c23)cc1
inactive: growth inhibition [1] -6.71% | growth inhibition [2] 22.7% | viability increase [3] 2.8% | viability [4] 106% | viability [5] 94% | inhibition [6] -0.1% | RAM network inhibition [7] 1.66%

CC1(C)CC(n2c(NCCO)nc3c(c2=O)C2(CCCC2)Cc2ccccc2-3)CCO1 (stereo not given)
inactive: growth inhibition [1] 11.7% | growth inhibition [2] 2.4% | viability increase [3] -6.73% | viability [4] 96.2% | viability [5] 93.4% | inhibition [6] 0.65% | RAM network inhibition [7] 7.43%

O=C(CN1CCN(CC(=O)Nc2ccccn2)CC1)Nc1ccccn1
inactive: growth inhibition [1] -2.54% | growth inhibition [2] -0.335% | viability increase [3] -0.95% | viability [4] 98.6% | viability [5] 97.6% | inhibition [6] 0.705% | RAM network inhibition [7] 6.03%

CCCN1C(=O)c2cc(C(=O)Nc3ccccc3CC)ccc2C1O (stereo not given)
inactive: growth inhibition [1] -6.36% | growth inhibition [2] -1.31% | viability increase [3] -0.05% | viability [4] 101% | viability [5] 108% | inhibition [6] 0.77% | RAM network inhibition [7] 3.59%

Cc1ccc(C(c2sc3ncnn3c2O)N2CCCCC2)cc1 (stereo not given)
inactive: growth inhibition [1] -12.7% | growth inhibition [2] -15.6% | viability increase [3] 1.87% | viability [4] 92.9% | viability [5] 101% | inhibition [6] 0.04% | RAM network inhibition [7] -0.37%

COc1ccc(-c2nc3n(n2)C(c2ccccc2Cl)C(C(N)=O)=C(C)N3)cc1 (stereo not given)
inactive: growth inhibition [1] -14.2% | growth inhibition [2] 0.71% | viability increase [3] -0.48% | viability [4] 96.9% | viability [5] 96.2% | inhibition [6] 1.66% | RAM network inhibition [7] -1.36%

O=C(CCS(=O)(=O)c1cccc2nonc12)N1CCCc2ccccc21
inactive: growth inhibition [1] -10.4% | growth inhibition [2] -22.1% | viability increase [3] -4.61% | viability [4] 92.8% | viability [5] 92.9% | inhibition [6] 2.08% | RAM network inhibition [7] 8.49%

CCCSC1=C(C#N)C(c2ccc(O)c(OC)c2)CC(=O)N1 (stereo not given)
inactive: growth inhibition [1] -14.9% | growth inhibition [2] -22.5% | viability increase [3] -2.92% | viability [4] 104% | viability [5] 101% | inhibition [6] 1.66% | RAM network inhibition [7] 1.36%

COC(=O)COC(=O)CC(CC(N)=O)c1ccccc1 (stereo not given)
inactive: growth inhibition [1] -8.58% | growth inhibition [2] -0.775% | viability increase [3] -0.29% | viability [4] 95% | viability [5] 102% | inhibition [6] 2.13% | RAM network inhibition [7] 3.07%

CCOc1ccccc1NC(=O)CSc1nnc(Cn2c(=O)sc3ccccc32)n1C
inactive: growth inhibition [1] -8.96% | growth inhibition [2] 9.08% | viability increase [3] -2.73% | viability [4] 91.5% | viability [5] 92% | inhibition [6] 1.48% | RAM network inhibition [7] 2.49%

COc1cccc(NC(=O)c2cccnc2)c1
inactive: growth inhibition [1] -5.19% | growth inhibition [2] 7.85% | viability increase [3] 1.59% | viability [4] 100% | viability [5] 87.2% | inhibition [6] 0.55% | RAM network inhibition [7] 3.7%

COc1ccc(CN2CCCCC2C(=O)Nc2ccc(OC)c(OC)c2)cc1OC (stereo not given)
inactive: growth inhibition [1] -10.9% | growth inhibition [2] -12.6% | viability increase [3] -1.88% | viability [4] 95.8% | viability [5] 93.3% | inhibition [6] 0.01% | RAM network inhibition [7] 0.21%

COc1ccccc1N=C(C)C1=C(O)CSC1=O
inactive: growth inhibition [1] -9.17% | growth inhibition [2] -5.92% | viability increase [3] -1.29% | viability [4] 99.6% | viability [5] 93.3% | inhibition [6] -0.17% | RAM network inhibition [7] 6.89%

Cn1c(C(=O)NCc2ccccn2)cc2c(=O)n(C)c3ccccc3c21
inactive: growth inhibition [1] -1.81% | growth inhibition [2] 0.035% | viability increase [3] -4.13% | viability [4] 103% | viability [5] 89.5% | inhibition [6] 0.965% | RAM network inhibition [7] -0.15%

COC(=O)c1ccc2c(=O)n3c(nc2c1)SCC(c1ccccc1)=N3
inactive: growth inhibition [1] 2.69% | growth inhibition [2] -0.25% | viability increase [3] -1.81% | viability [4] 95.1% | viability [5] 94.8% | inhibition [6] 2.39% | RAM network inhibition [7] 10.7%

O=C1N2CN(C(c3ccccc3)c3ccccc3)CN=C2SC1(CO)CO
inactive: growth inhibition [1] -9.07% | growth inhibition [2] -4.68% | viability increase [3] -2.69% | viability [4] 62.9% | viability [5] 74.8% | inhibition [6] 1.88% | RAM network inhibition [7] 1.39%

CC(=O)N1CCc2cc(C(=O)CN3CCCCC3)ccc21
inactive: growth inhibition [1] -6.58% | growth inhibition [2] -8.28% | viability increase [3] -2.19% | viability [4] 99% | viability [5] 94.7% | inhibition [6] 0.435% | RAM network inhibition [7] 1.91%

O=C1c2oc3ccc(Cl)cc3c(=O)c2C(c2ccco2)N1CCN1CCOCC1 (stereo not given)
inactive: growth inhibition [1] -2.05% | growth inhibition [2] -4.56% | viability increase [3] -5.51% | viability [4] 89.6% | viability [5] 90.4% | inhibition [6] 0.415% | RAM network inhibition [7] -1.88%

CC(=O)c1ccc2c3c(ccc(O)c13)CC2
inactive: growth inhibition [1] -1.21% | growth inhibition [2] 7.16% | viability increase [3] -4.04% | viability [4] 97.2% | viability [5] 88% | inhibition [6] 1.52% | RAM network inhibition [7] 5.46%

CCOC(=O)c1ccc(Nc2ccc(-c3ccc(OC)c(OC)c3)nn2)cc1
inactive: growth inhibition [1] -6.25% | growth inhibition [2] -20% | viability increase [3] -5.24% | viability [4] 80.8% | viability [5] 77.2% | inhibition [6] 2.08% | RAM network inhibition [7] 3.37%

Cc1ccc(-c2nc(CS(=O)CC(=O)NCc3ccccc3)c(C)o2)cc1 (stereo not given)
inactive: growth inhibition [1] 2.69% | growth inhibition [2] -1.83% | viability increase [3] -2.84% | viability [4] 98.2% | viability [5] 89.5% | inhibition [6] 0.175% | RAM network inhibition [7] 6.78%

COC(=O)C1=CN(C)C=C(C(=O)OC)C1c1ccc(Cl)cc1Cl
inactive: growth inhibition [1] -12.4% | growth inhibition [2] -10.4% | viability increase [3] -2.14% | viability [4] 85.1% | viability [5] 78.2% | inhibition [6] 3.2% | RAM network inhibition [7] 8.48%

COCCn1c(SCC(=O)Nc2ccccc2)nc2c1c(=O)[nH]c(=O)n2C
inactive: growth inhibition [1] 1.17% | growth inhibition [2] -4.34% | viability increase [3] 1.21% | viability [4] 102% | viability [5] 95.5% | inhibition [6] 1.67% | RAM network inhibition [7] 1.25%

CCOC(=O)Cn1c(=O)oc2cc(S(=O)(=O)N3CCN(c4ccccn4)CC3)ccc21
inactive: growth inhibition [1] 10.4% | growth inhibition [2] 6.56% | viability increase [3] -2.64% | viability [4] 96.3% | viability [5] 99.5% | inhibition [6] 0.75% | RAM network inhibition [7] 3.64%

Cc1ccc(NC(=O)CN(c2cc(C)cc(C)c2)S(=O)(=O)c2c(C)noc2C)nc1
inactive: growth inhibition [1] -8.61% | growth inhibition [2] -7.12% | viability increase [3] -3.03% | viability [4] 69.4% | viability [5] 70.6% | inhibition [6] 0.895% | RAM network inhibition [7] 7.84%

O=C(Nc1ccc2oc(-c3ccccc3)nc2c1)c1ccncc1
inactive: growth inhibition [1] -2.31% | growth inhibition [2] -10.5% | viability increase [3] 2.36% | viability [4] 79.7% | viability [5] 77.9% | inhibition [6] 0.165% | RAM network inhibition [7] 1.62%

O=C(CCCn1c(=O)oc2ccccc21)N1CCc2ccccc2C1
inactive: growth inhibition [1] -8.29% | growth inhibition [2] -14.1% | viability increase [3] -4.06% | viability [4] 94.3% | viability [5] 95.2% | inhibition [6] 1.48% | RAM network inhibition [7] 4.82%

CC(C)Sc1oc(-c2ccco2)nc1S(=O)(=O)c1ccc(F)cc1
inactive: growth inhibition [1] -5.61% | growth inhibition [2] -0.07% | viability increase [3] -2.29% | viability [4] 94% | viability [5] 89.8% | inhibition [6] 1.54% | RAM network inhibition [7] 6.36%

Cn1ccnc1SCC(=O)c1cc2ccccc2o1
inactive: growth inhibition [1] -6.64% | growth inhibition [2] -0.315% | viability increase [3] -2.52% | viability [4] 95.7% | viability [5] 99.4% | inhibition [6] 0.57% | RAM network inhibition [7] 1.04%
